Experimental data published in ChEMBL document CHEMBL2157878, “In vitro cellular uptake and dimerization of signal transducer and activator of transcription-3 (STAT3) identify the photosensitizing and imaging-potential of isomeric photosensitizers derived from chlorophyll-a and bacteriochlorophyll-a” (J Med Chem, 2011).

Tests used:
Mus musculus [1] = assay: Drug uptake in mouse Colon 26 cells xenografted iv dosed BALB/c mouse after 24 hrs by PET imaging; format: ADME, organism-based; settings: in vivo
Method in brief: (§1)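 Colon26 tumors grown subcutaneously in BALB/c mice. ¹²⁴I-labeled photosensitizer given into the tail vein at 52–122 μCi. Under isoflurane/oxygen anesthesia, animals were scanned prone on a microPET for 30 min at 24, 48 and 72 h post-injection. Tumor uptake was estimated by region-of-interest calculations.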

Mus musculus [2] = assay: Drug uptake in mouse Colon 26 cells xenografted iv dosed BALB/c mouse after 48 hrs by PET imaging; format: ADME, organism-based; settings: in vivo; method in brief: as §1
Mus musculus [3] = assay: Drug uptake in mouse Colon 26 cells xenografted iv dosed BALB/c mouse after 72 hrs by PET imaging; format: ADME, organism-based; settings: in vivo; method in brief: as §1
Blood [4] = assay: Drug uptake in BALB/c mouse blood xenografted with mouse Colon 26 cells at 100 uCi administered parenterally after 24 hrs by PET analysis; format: ADME, tissue-based; settings: in vivo, other
Method in brief: (§2)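 ¹²⁴I-labelled PS given by tail vein to BALB/c mice bearing Colon26 tumours (100 μCi per figure legend). Three mice per time point killed at 24, 48 and 72 h. Tumour, organs and blood weighed and counted in a γ-well counter. Uptake expressed as %ID/g.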

Muscle tissue [5] = assay: Drug uptake in BALB/c mouse muscle xenografted with mouse Colon 26 cells at 100 uCi administered parenterally after 24 hrs by PET analysis; format: ADME, tissue-based; settings: in vivo, other; method in brief: as §2
Spleen [6] = assay: Drug uptake in BALB/c mouse spleen xenografted with mouse Colon 26 cells at 100 uCi administered parenterally after 24 hrs by PET analysis; format: ADME, tissue-based; settings: in vivo, other; method in brief: as §2
Kidney [7] = assay: Drug uptake in BALB/c mouse kidney xenografted with mouse Colon 26 cells at 100 uCi administered parenterally after 24 hrs by PET analysis; format: ADME, tissue-based; settings: in vivo, other; method in brief: as §2
Lung [8] = assay: Drug uptake in BALB/c mouse lungs xenografted with mouse Colon 26 cells at 100 uCi administered parenterally after 24 hrs by PET analysis; format: ADME, tissue-based; settings: in vivo, other; method in brief: as §2
Heart [9] = assay: Drug uptake in BALB/c mouse heart xenografted with mouse Colon 26 cells at 100 uCi administered parenterally after 24 hrs by PET analysis; format: ADME, tissue-based; settings: in vivo, other; method in brief: as §2
Liver [10] = assay: Drug uptake in BALB/c mouse liver xenografted with mouse Colon 26 cells at 100 uCi administered parenterally after 24 hrs by PET analysis; format: ADME, tissue-based; settings: in vivo, other; method in brief: as §2
[11] = Drug uptake in BALB/c mouse gut xenografted with mouse Colon 26 cells at 100 uCi administered parenterally after 24 hrs by PET analysis; format: ADME, cell-based; settings: in vivo, other
Stomach [12] = assay: Drug uptake in BALB/c mouse stomach xenografted with mouse Colon 26 cells at 100 uCi administered parenterally after 24 hrs by PET analysis; format: ADME, tissue-based; settings: in vivo, other; method in brief: as §2
[13] = Drug uptake in mouse Colon 26 cells implanted BALB/c mouse tumor at 100 uCi administered parenterally after 24 hrs by gamma counting; format: ADME, Neoplasm; settings: in vivo, other; method in brief: as §2
Blood [14] = assay: Drug uptake in BALB/c mouse blood xenografted with mouse Colon 26 cells at 100 uCi administered parenterally after 48 hrs by PET analysis; format: ADME, tissue-based; settings: in vivo, other; method in brief: as §2
Muscle tissue [15] = assay: Drug uptake in BALB/c mouse muscle xenografted with mouse Colon 26 cells at 100 uCi administered parenterally after 48 hrs by PET analysis; format: ADME, tissue-based; settings: in vivo, other; method in brief: as §2
Spleen [16] = assay: Drug uptake in BALB/c mouse spleen xenografted with mouse Colon 26 cells at 100 uCi administered parenterally after 48 hrs by PET analysis; format: ADME, tissue-based; settings: in vivo; method in brief: as §2
Kidney [17] = assay: Drug uptake in BALB/c mouse kidney xenografted with mouse Colon 26 cells at 100 uCi administered parenterally after 48 hrs by PET analysis; format: ADME, tissue-based; settings: in vivo, other; method in brief: as §2
Lung [18] = assay: Drug uptake in BALB/c mouse lungs xenografted with mouse Colon 26 cells at 100 uCi administered parenterally after 48 hrs by PET analysis; format: ADME, tissue-based; settings: in vivo, other; method in brief: as §2
Heart [19] = assay: Drug uptake in BALB/c mouse heart xenografted with mouse Colon 26 cells at 100 uCi administered parenterally after 48 hrs by PET analysis; format: ADME, tissue-based; settings: in vivo, other; method in brief: as §2
Liver [20] = assay: Drug uptake in BALB/c mouse liver xenografted with mouse Colon 26 cells at 100 uCi administered parenterally after 48 hrs […]; format: ADME, tissue-based; settings: in vivo; method in brief: as §2
[21] = Drug uptake in BALB/c mouse gut xenografted with mouse Colon 26 cells at 100 uCi administered parenterally after 48 hrs by PET analysis; format: ADME, cell-based; settings: in vivo, other; method in brief: as §2
Stomach [22] = assay: Drug uptake in BALB/c mouse stomach xenografted with mouse Colon 26 cells at 100 uCi administered parenterally after 48 hrs by PET analysis; format: ADME, tissue-based; settings: in vivo, other; method in brief: as §2
[23] = Drug uptake in mouse Colon 26 cells implanted subcutaneously in BALB/c mouse tumor at 100 uCi administered parenterally after 48 hrs by gamma counting; format: ADME, Neoplasm; settings: in vivo, sc; method in brief: as §2
Blood [24] = assay: Drug uptake in BALB/c mouse blood xenografted with mouse Colon 26 cells at 100 uCi administered parenterally after 72 hrs by PET analysis; format: ADME, tissue-based; settings: in vivo, other; method in brief: as §2
Muscle tissue [25] = assay: Drug uptake in BALB/c mouse muscle xenografted with mouse Colon 26 cells at 100 uCi administered parenterally after 72 hrs by PET analysis; format: ADME, tissue-based; settings: in vivo, other; method in brief: as §2
Spleen [26] = assay: Drug uptake in BALB/c mouse spleen xenografted with mouse Colon 26 cells at 100 uCi administered parenterally after 72 hrs by PET analysis; format: ADME, tissue-based; settings: in vivo, other; method in brief: as §2
Kidney [27] = assay: Drug uptake in BALB/c mouse kidney xenografted with mouse Colon 26 cells at 100 uCi administered parenterally after 72 hrs by PET analysis; format: ADME, tissue-based; settings: in vivo, other; method in brief: as §2
Lung [28] = assay: Drug uptake in BALB/c mouse lungs xenografted with mouse Colon 26 cells at 100 uCi administered parenterally after 72 hrs by PET analysis; format: ADME, tissue-based; settings: in vivo, other; method in brief: as §2
Heart [29] = assay: Drug uptake in BALB/c mouse heart xenografted with mouse Colon 26 cells at 100 uCi administered parenterally after 72 hrs by PET analysis; format: ADME, tissue-based; settings: in vivo, other; method in brief: as §2
Liver [30] = assay: Drug uptake in BALB/c mouse liver xenografted with mouse Colon 26 cells at 100 uCi administered parenterally after 72 hrs by PET analysis; format: ADME, tissue-based; settings: in vivo, other; method in brief: as §2
[31] = Drug uptake in BALB/c mouse gut xenografted with mouse Colon 26 cells at 100 uCi administered parenterally after 72 hrs by PET analysis; format: ADME, cell-based; settings: in vivo, other; method in brief: as §2
Stomach [32] = assay: Drug uptake in BALB/c mouse stomach xenografted with mouse Colon 26 cells at 100 uCi administered parenterally after 72 hrs by PET analysis; format: ADME, tissue-based; settings: in vivo; method in brief: as §2
[33] = Drug uptake in mouse Colon 26 cells implanted subcutaneously in BALB/c mouse tumor at 100 uCi administered parenterally after 72 hrs by gamma counting; format: ADME, Neoplasm; settings: in vivo, sc; method in brief: as §2
Liver [34] = assay: Drug uptake in parenterally dosed BALB/c mouse liver xenografted with mouse Colon 26 cells after 72 hrs by PET analysis; format: ADME, organism-based; settings: in vivo
Method in brief: (§3)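 Tumor-bearing BALB/c mice (Colon26, subcutaneous) received ¹²⁴I-labeled photosensitizer via the tail vein at 15–50 μCi. Three mice per time point were sacrificed at 24, 48 and 72 h. Organs were removed, weighed and counted in a γ-well counter. Uptake was expressed as %ID/g tissue.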

Spleen [35] = assay: Drug uptake in parenterally dosed BALB/c mouse spleen xenografted with mouse Colon 26 cells after 72 hrs by PET analysis; format: ADME, organism-based; settings: in vivo; method in brief: as §3
Intestine = assay: Drug uptake in parenterally dosed BALB/c mouse intestine xenografted with mouse Colon 26 cells after 72 hrs by PET analysis; format: ADME, organism-based; settings: in vivo, other; method in brief: as §3

Drug uptake (Mus musculus [1])	Drug uptake (Mus musculus [2])	Drug uptake (Mus musculus [3])	Drug uptake (Blood [4])	Drug uptake (Muscle tissue [5])	Drug uptake (Spleen [6])	Drug uptake (Kidney [7])	Drug uptake (Lung [8])	Drug uptake (Heart [9])	Drug uptake (Liver [10])	Drug uptake [11]	Drug uptake (Stomach [12])	Drug uptake [13]	Drug uptake (Blood [14])	Drug uptake (Muscle tissue [15])	Drug uptake (Spleen [16])	Drug uptake (Kidney [17])	Drug uptake (Lung [18])	Drug uptake (Heart [19])	Drug uptake (Liver [20])	Compound	other results
Active	Active	Active	Active	Active	Active	Active	Active	Active	Active	Active	Active	Active	Active	Active	Active	Active	Active	Active	Active	CCC1=C(C)c2cc3[nH]c(cc4nc(c5c6[nH]c(cc1n2)c(C)c6C(=O)C5)C(CCC(=O)OC)[C@@H]4C)c(C)c3C(C)OCc1cccc([124I])c1 (stereo partly drawn)	Drug uptake [21]: Active; Drug uptake (Stomach [22]): Active; Drug uptake [23]: Active; Drug uptake (Blood [24]): Active; Drug uptake (Muscle tissue [25]): Active; Drug uptake (Spleen [26]): Active; Drug uptake (Kidney [27]): Active; Drug uptake (Lung [28]): Active; Drug uptake (Heart [29]): Active; Drug uptake (Liver [30]): Active; Drug uptake [31]: Active; Drug uptake (Stomach [32]): Active; Drug uptake [33]: Active
Active	Active	Active	–	–	–	–	–	–	–	–	–	–	–	–	–	–	–	–	–	CC[C@H]1c2cc3[nH]c4c(c5nc(cc6[nH]c(cc(n2)[C@@H]1C)c(C(C)OCc1cccc([124I])c1)c6C)C(C)=C5CCC(=O)OC)CC(=O)c4c3C (stereo partly drawn)	–
Active	Active	Active	–	–	–	–	–	–	–	–	–	–	–	–	–	–	–	–	–	CC[C@H]1c2cc3[nH]c4c(c5nc(cc6[nH]c(cc(n2)[C@@H]1C)c(C(C)OCc1cccc([124I])c1)c6C)C(C)=C5CCC(=O)O)CC(=O)c4c3C (stereo partly drawn)	Drug uptake (Liver [34]): Active; Drug uptake (Spleen [35]): Active; Drug uptake (Intestine): Active
Active	Active	Active	Active	Active	Active	Active	Active	Active	Active	Active	Active	Active	Active	Active	Active	Active	Active	Active	Active	CCC1=C(C)c2cc3[nH]c(cc4nc(c5c6[nH]c(cc1n2)c(C)c6C(=O)C5)C(CCC(=O)O)[C@@H]4C)c(C)c3C(C)OCc1cccc([124I])c1 (stereo partly drawn)	Drug uptake (Liver [34]): Active; Drug uptake (Spleen [35]): Active; Drug uptake (Intestine): Active; Drug uptake [21]: Active; Drug uptake (Stomach [22]): Active; Drug uptake [23]: Active; Drug uptake (Blood [24]): Active; Drug uptake (Muscle tissue [25]): Active; Drug uptake (Spleen [26]): Active; Drug uptake (Kidney [27]): Active; Drug uptake (Lung [28]): Active; Drug uptake (Heart [29]): Active; Drug uptake (Liver [30]): Active; Drug uptake [31]: Active; Drug uptake (Stomach [32]): Active; Drug uptake [33]: Active
